Measured values gathered from unrelated publications.
Each line is one published result; the experiments were not run side by side.

Compound | system | conditions | Tmax [h]
CC(C)OC(=O)NC1CCN(Cc2cc(Cl)c3cccnc3c2O)CC1 | rat, blood | intraperitoneal, 30 mg/kg | 3
O=C(Nc1cc(F)c(F)c(F)c1)c1ccc(F)c(S(=O)(=O)NCc2cccc(B(O)O)c2)c1 | male Sprague-Dawley rat, plasma | oral, 20 mg/kg | 0.38
N#Cc1ccc(Nc2nc(N)cc(Oc3c(F)cc(-c4ccc(C#N)cc4)cc3F)n2)cc1 | Sprague-Dawley rat, plasma | intravenous, 1 mg/kg | 0.08
COc1nc(-c2cc(C)c(N[C@@H](C)c3cc(F)cc(F)c3)nn2)ccc1-n1cnc(C)c1 | male Sprague-Dawley rat, plasma | oral, 5 mg/kg, single dose | 5.3
Oc1c(Br)cc(Cl)c2cccnc12 | Sprague-Dawley rat, plasma | subcutaneous, 10 mg/kg | 1.2
N#Cc1[nH]nnc1-c1cc(Cl)cc(/C=C/c2cccc(C(F)(F)F)c2)c1 | male Sprague-Dawley rat, plasma | oral, 10 mg/kg | 5.3
CNCc1cc(-c2ccccc2F)n(S(=O)(=O)c2cccnc2)c1 | male Sprague-Dawley rat, plasma | oral, 10 mg/kg | 1
O=C(O)CCS(=O)(=O)O | male Sprague-Dawley rat, plasma | intravenous, 10 mg/kg | 0.083
Cc1cc(Nc2ccc(C(F)(F)F)nc2)n2nc(C(C)(F)F)nc2n1 | rat, plasma | oral, 200 mg/kg | 12
Cc1c(-c2ccccc2)cccc1N1C(=O)c2cc(CN[C@H](C(=O)O)C(C)O)c(OCc3cccc(C#N)c3)cc2C1=O (some centres unmarked) | Sprague-Dawley rat, plasma | intravenous, 5 mg/kg | 0.08
C=CC(=O)N1CC2CC(n3nc(-c4ccc(C(=O)Nc5ccccn5)cc4)c4c(N)ncnc43)CC2C1 (centres unmarked) | male Wistar rat, plasma | oral, 300 mg/kg | 4
CNC(=O)c1c(C)oc2cc(Oc3ncnc4cc(OC)c(OC)cc34)ccc12 | Sprague-Dawley rat, plasma | oral, 1 mg/kg, single dose | 4.25
N#Cc1[nH]nnc1-c1cccc(-c2cc(F)cc(C(F)(F)F)c2)c1 | male Sprague-Dawley rat, plasma | oral, 10 mg/kg | 0.8
CCOC(=O)[C@@]12C[C@@H]1[C@@H](n1ccc3c(NC)nc(C#Cc4ccc(Cl)s4)nc31)[C@H](O)[C@@H]2O | male Sprague-Dawley rat, plasma | oral, 10 mg/kg | 1.17
COc1cc(/C=C/C(=O)CC(=O)/C=C/c2ccc(O)c(OC)c2)ccc1O | male Sprague-Dawley rat, plasma | oral, 100 mg/kg | 0.167
CCc1cc(C(=O)NC)c2nccc(N3CCc4c(cc(Cn5ccnc5)cc4-c4cn(C)nc4C(F)(F)F)C3=O)c2c1 | male Sprague-Dawley rat, plasma | oral, 50 mg/kg, single dose | 0.8
Cl.Clc1ccc2c(c1)nc(N1CCNCC1)n2Cc1ccccc1 | rat, plasma | oral, 5 mg/kg | 0.08
